Experimental data published in ChEMBL document CHEMBL4145487, “A focused fragment library targeting the antibiotic resistance enzyme - Oxacillinase-48: Synthesis, structural evaluation and inhibitor design” (Eur J Med Chem, 2018).

Experiment: Inhibition of bacterial beta-lactamase OXA-48 expressed in Escherichia coli strain BL21Star(DE3)pRARE using nitrocefin as substrate
Design: species or system Bacteria
How it was run: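 OXA-48 carried its native signal peptide and was purified from the periplasm. The assay ran at 25 °C in 100 mM sodium phosphate pH 7.0 with 50 mM NaHCO3 and 0.2 mg/mL BSA, against 25 μM nitrocefin. Velocities were taken from the linear range. IC50 came from a nonlinear fit of response versus log inhibitor concentration, with bottom and top fixed from controls.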

SMILES	IC50	pIC50
CC(=O)NCCc1cccc(-c2cccc(C(=O)O)c2)c1	230 µM	3.64
Cn1cccc1-c1cccc(C(=O)O)c1	500 µM	3.3
Cc1nc(N)ncc1-c1cccc(C(=O)O)c1	350 µM	3.46
CC(=O)Nc1ccc(-c2cccc(C(=O)O)c2)cc1	450 µM	3.35
O=C(O)c1cccc(-c2cccc(O)c2)c1	110 µM	3.97
O=C(O)c1cccc(-c2ccc(F)cc2)c1	360 µM	3.45
CC(=O)Nc1cccc(-c2cc(C(=O)O)cc(-c3ccc4ncccc4c3)c2)c1	2.9 µM	5.54
O=C(O)c1cccc(-c2ccccc2F)c1	130 µM	3.89
O=C(O)c1cccc(-c2ccc3ccccc3c2)c1	110 µM	3.98
CS(=O)(=O)Nc1ccc(-c2cccc(C(=O)O)c2)cc1	370 µM	3.43
O=C(O)c1cccc(-c2ccccc2O)c1	50 µM	4.3
CN(C)c1ccc(-c2cccc(C(=O)O)c2)cc1	390 µM	3.41
O=C(O)c1cccc(-c2cncs2)c1	800 µM	3.09
CC(=O)Nc1cccc(-c2cccc(C(=O)O)c2)c1	35 µM	4.45
NCc1cccc(-c2cccc(C(=O)O)c2)c1	600 µM	3.22
CC(=O)OCc1cccc(-c2cccc(C(=O)O)c2)c1	250 µM	3.6
O=C(O)c1cc(-c2ccc3ncccc3c2)cc(-c2ccc3ncccc3c2)c1	110 µM	3.94
NC(=O)c1cccc(-c2cccc(C(=O)O)c2)c1	260 µM	3.58
O=C(O)c1cccc(-c2ccc3cccnc3c2)c1	240 µM	3.61
COC(=O)c1ccccc1-c1cccc(C(=O)O)c1	210 µM	3.69
O=C(O)c1cccc(-c2ccc3[nH]ccc3c2)c1	310 µM	3.51
Cc1cccc(-c2cccc(C(=O)O)c2)c1	170 µM	3.78
COC(=O)c1cccc(-c2cccc(C(=O)O)c2)c1	260 µM	3.59
O=C(O)c1cccc(-c2cncnc2)c1	800 µM	3.1
O=C(O)c1cccc(-c2cccc(F)c2)c1	130 µM	3.88
Cc1ccccc1-c1cccc(C(=O)O)c1	90 µM	4.05
CC(=O)NCCc1ccc(-c2cccc(C(=O)O)c2)cc1	520 µM	3.28

SMILES	IC50	pIC50
CS(=O)(=O)NCc1ccc(-c2cccc(C(=O)O)c2)cc1	450 µM	3.35
O=C(O)c1cccc(-c2cnc(-n3ccnc3)nc2)c1	1300 µM	2.89
CS(=O)(=O)c1cccc(-c2cccc(C(=O)O)c2)c1	120 µM	3.91
NCCc1ccc(-c2cccc(C(=O)O)c2)cc1	1000 µM	2.98
NC(=O)c1ccc(-c2cccc(C(=O)O)c2)cc1	180 µM	3.73
COc1ccc(-c2cccc(C(=O)O)c2)cc1	150 µM	3.82
CS(=O)(=O)NCc1cccc(-c2cccc(C(=O)O)c2)c1	110 µM	3.96
O=C(O)c1cccc(-c2cccc(CO)c2)c1	900 µM	3.04
CS(=O)(=O)NCCc1cccc(-c2cccc(C(=O)O)c2)c1	370 µM	3.43
COc1cccc(-c2cccc(C(=O)O)c2)c1	360 µM	3.44
CS(=O)(=O)c1ccc(-c2cccc(C(=O)O)c2)cc1	380 µM	3.42
O=C(O)c1cccc(-c2ccc(NS(=O)(=O)c3ccccc3)cc2)c1	60 µM	4.25
CC(=O)c1ccc(-c2cccc(C(=O)O)c2)cc1	380 µM	3.42
O=C(O)c1cccc(-c2ccc(O)cc2)c1	470 µM	3.33
COc1ccccc1-c1cccc(C(=O)O)c1	250 µM	3.6
CSc1ccc(-c2cccc(C(=O)O)c2)cc1	400 µM	3.4
NCc1ccc(-c2cccc(C(=O)O)c2)cc1	1400 µM	2.85
O=C(O)c1cccc(-c2ccc(-c3nnn[nH]3)cc2)c1	36 µM	4.48
CC(=O)NCc1cccc(-c2cccc(C(=O)O)c2)c1	130 µM	3.89
CC(=O)Nc1ccc(-c2cc(C(=O)O)cc(-c3ccc(NC(C)=O)cc3)c2)cc1	48 µM	4.32
O=C(O)c1cccc(-c2cccc(-c3nnn[nH]3)c2)c1	60 µM	4.24
Nc1ccc(-c2cccc(C(=O)O)c2)cn1	170 µM	3.76
Nc1ccc(-c2cccc(C(=O)O)c2)cc1	330 µM	3.48
O=C(O)c1cccc(-c2ccccn2)c1	35 µM	4.46
CC(=O)Nc1cccc(-c2cc(C(=O)O)cc(-c3ccncc3)c2)c1	100 µM	3.99
CC(=O)Nc1cccc(-c2cc(C(=O)O)cc(-c3cccc(NC(C)=O)c3)c2)c1	2.9 µM	5.53
NCCc1cccc(-c2cccc(C(=O)O)c2)c1	110 µM	3.95

Experiment: Binding affinity to bacterial His-tagged beta-lactamase OXA-48 expressed in Escherichia coli strain BL21Star(DE3)pRARE by surface plasmon resonance assay
Design: species or system Bacteria
How it was run: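 His-tagged OXA-48 amine-coupled to a CM5 chip to around 5000 RU (enzyme at 25 μg/mL in 10 mM MES pH 5.5). Ten dilutions from 400 μM to 10.5 μM were injected for 30 s with 60 s dissociation (300 s for kinetic binders). Sensorgrams were double-referenced. Kd came from a steady-state model with Rmax fixed via a positive control.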

SMILES	Kd
CC(=O)NCCc1cccc(-c2cccc(C(=O)O)c2)c1	170 µM
Cn1cccc1-c1cccc(C(=O)O)c1	590 µM
Cc1nc(N)ncc1-c1cccc(C(=O)O)c1	113 µM
CC(=O)Nc1ccc(-c2cccc(C(=O)O)c2)cc1	290 µM
O=C(O)c1cccc(-c2cccc(O)c2)c1	110 µM
O=C(O)c1cccc(-c2ccc(F)cc2)c1	312 µM
CC(=O)Nc1cccc(-c2cc(C(=O)O)cc(-c3ccc4ncccc4c3)c2)c1	49 to 60 µM
O=C(O)c1cccc(-c2ccccc2F)c1	170 µM
O=C(O)c1cccc(-c2ccc3ccccc3c2)c1	400 µM
CS(=O)(=O)Nc1ccc(-c2cccc(C(=O)O)c2)cc1	100 µM
O=C(O)c1cccc(-c2ccccc2O)c1	175 µM
CN(C)c1ccc(-c2cccc(C(=O)O)c2)cc1	220 µM
O=C(O)c1cccc(-c2cncs2)c1	900 µM
CC(=O)Nc1cccc(-c2cccc(C(=O)O)c2)c1	100 µM
NCc1cccc(-c2cccc(C(=O)O)c2)c1	800 µM
CC(=O)OCc1cccc(-c2cccc(C(=O)O)c2)c1	140 to 181 µM
O=C(O)c1cc(-c2ccc3ncccc3c2)cc(-c2ccc3ncccc3c2)c1	70 µM
NC(=O)c1cccc(-c2cccc(C(=O)O)c2)c1	220 µM
O=C(O)c1cccc(-c2ccc3cccnc3c2)c1	160 µM
COC(=O)c1ccccc1-c1cccc(C(=O)O)c1	200 µM
O=C(O)c1cccc(-c2ccc3[nH]ccc3c2)c1	400 µM
Cc1cccc(-c2cccc(C(=O)O)c2)c1	300 µM
COC(=O)c1cccc(-c2cccc(C(=O)O)c2)c1	144 µM
O=C(O)c1cccc(-c2cncnc2)c1	900 µM
O=C(O)c1cccc(-c2cccc(F)c2)c1	240 µM
Cc1ccccc1-c1cccc(C(=O)O)c1	170 µM
CC(=O)NCCc1ccc(-c2cccc(C(=O)O)c2)cc1	190 µM

SMILES	Kd
CS(=O)(=O)NCc1ccc(-c2cccc(C(=O)O)c2)cc1	240 µM
O=C(O)c1cccc(-c2cnc(-n3ccnc3)nc2)c1	1000 to 1160 µM
CS(=O)(=O)c1cccc(-c2cccc(C(=O)O)c2)c1	150 µM
NCCc1ccc(-c2cccc(C(=O)O)c2)cc1	970 µM
NC(=O)c1ccc(-c2cccc(C(=O)O)c2)cc1	200 to 350 µM
COc1ccc(-c2cccc(C(=O)O)c2)cc1	250 µM
CS(=O)(=O)NCc1cccc(-c2cccc(C(=O)O)c2)c1	110 µM
O=C(O)c1cccc(-c2cccc(CO)c2)c1	230 µM
CS(=O)(=O)NCCc1cccc(-c2cccc(C(=O)O)c2)c1	200 µM
COc1cccc(-c2cccc(C(=O)O)c2)c1	226 µM
CS(=O)(=O)c1ccc(-c2cccc(C(=O)O)c2)cc1	361 µM
O=C(O)c1cccc(-c2ccc(NS(=O)(=O)c3ccccc3)cc2)c1	210 µM
CC(=O)c1ccc(-c2cccc(C(=O)O)c2)cc1	280 µM
O=C(O)c1cccc(-c2ccc(O)cc2)c1	170 µM
COc1ccccc1-c1cccc(C(=O)O)c1	123 µM
CSc1ccc(-c2cccc(C(=O)O)c2)cc1	1000 µM
NCc1ccc(-c2cccc(C(=O)O)c2)cc1	550 µM
O=C(O)c1cccc(-c2ccc(-c3nnn[nH]3)cc2)c1	70 µM
CC(=O)NCc1cccc(-c2cccc(C(=O)O)c2)c1	130 µM
CC(=O)Nc1ccc(-c2cc(C(=O)O)cc(-c3ccc(NC(C)=O)cc3)c2)cc1	70 µM
O=C(O)c1cccc(-c2cccc(-c3nnn[nH]3)c2)c1	70 µM
Nc1ccc(-c2cccc(C(=O)O)c2)cn1	130 µM
Nc1ccc(-c2cccc(C(=O)O)c2)cc1	330 µM
O=C(O)c1cccc(-c2ccccn2)c1	159 µM
CC(=O)Nc1cccc(-c2cc(C(=O)O)cc(-c3ccncc3)c2)c1	70 µM
CC(=O)Nc1cccc(-c2cc(C(=O)O)cc(-c3cccc(NC(C)=O)c3)c2)c1	20 to 30 µM
NCCc1cccc(-c2cccc(C(=O)O)c2)c1	300 µM
